Data reported in ChEMBL document CHEMBL1157378, “Role for cell density in antifungal drug resistance in Candida albicans biofilms” (2007).

Experiments:
Type in all cases: functional
Candida albicans [1] = test: Antimicrobial activity against Candida albicans SC5314 at planktonic cell density of 10^3 cells/ml after 24 hrs by XTT assay; conditions: SC5314, 24 h
How it was run: (§1)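 Planktonic yeast grown in YNB with 50 mM glucose at room temperature with shaking, subcultured to about 2 x 10^8 cells/ml, then washed and resuspended in MOPS-buffered RPMI 1640 with L-glutamine at the stated density. 100 µl of cells was mixed with 100 µl of a twofold drug series (prepared at 1,024 to 0.0313 µg/ml) and incubated for 24 h at 37°C. Read-out was XTT with 1 µM menadione at 37°C, absorbance at 490 nm.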

Candida albicans [2] = test: Antimicrobial activity against Candida albicans SC5314 at planktonic cell density of 10^8 cells/ml after 24 hrs by XTT assay; conditions: SC5314, 24 h; how it was run: as §1
Candida albicans [3] = test: Antimicrobial activity against Candida albicans SC5314 dissociated biofilms at cell density of 10^3 cells/ml after 24 hrs by XTT assay; conditions: SC5314, 24 h
How it was run: (§2)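 Polystyrene-well biofilms (48 h, 37°C) washed, then broken up in 100 µl RPMI by scraping and aspiration. Cells used undiluted (about 2 x 10^8 cells/ml equivalent) or adjusted by A600 against a hemacytometer-calibrated yeast standard curve. Drug exposure at 37°C for 48 h (caspofungin 24 h), then XTT/menadione read at 490 nm.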

Candida albicans [4] = test: Antimicrobial activity against Candida albicans SC5314 dissociated biofilms at cell density of 10^8 cells/ml after 24 hrs by XTT assay; conditions: SC5314, 24 h
How it was run: (§3)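 Biofilms grown from 1 x 10^6 cells/ml in RPMI on polystyrene 96-well plates, 48 h at 37°C in a moist chamber, then washed and scraped into 100 µl RPMI. Cells used undiluted (about 2 x 10^8 cells/ml equivalent) or diluted to a low density set against an A600 standard curve. A twofold drug series was added for 24 h at 37°C. Read-out was XTT/menadione at 490 nm.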

Candida albicans [5] = test: Antimicrobial activity against Candida albicans SC5314 intact biofilms after 24 hrs by XTT assay; conditions: SC5314, 24 h
How it was run: (§4)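 Intact biofilms formed from 1 x 10^6 cells/ml in RPMI in polystyrene microtiter wells, 48 h at 37°C in a moist chamber, then washed once and covered with 100 µl RPMI. A twofold drug series was added in the same well for 24 h at 37°C. Metabolic activity was read by XTT (0.5 g/liter, 1 µM menadione, up to 2 h) at 490 nm.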

Candida albicans [6] = test: Antimicrobial activity against Candida albicans GDH2346 at planktonic cell density of 10^3 cells/ml after 24 hrs by XTT assay; conditions: GDH2346, 24 h; how it was run: as §1
Candida albicans [7] = test: Antimicrobial activity against Candida albicans GDH2346 at planktonic cell density of 10^8 cells/ml after 24 hrs by XTT assay; conditions: GDH2346, 24 h; how it was run: as §1
Candida albicans [8] = test: Antimicrobial activity against Candida albicans GDH2346 dissociated biofilms at cell density of 10^3 cells/ml after 24 hrs by XTT assay; conditions: GDH2346, 24 h; how it was run: as §3
Candida albicans [9] = test: Antimicrobial activity against Candida albicans GDH2346 dissociated biofilms at cell density of 10^8 cells/ml after 24 hrs by XTT assay; conditions: GDH2346, 24 h; how it was run: as §3
Candida albicans [10] = test: Antimicrobial activity against Candida albicans GDH2346 intact biofilms after 24 hrs by XTT assay; conditions: GDH2346, 24 h; how it was run: as §4
Candida albicans [11] = test: Antimicrobial activity against Candida albicans FH1 at planktonic cell density of 10^3 cells/ml after 24 hrs by XTT assay; conditions: FH1, 24 h
How it was run: (§5)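 YNB-grown yeast (50 mM glucose, room temperature, shaken, to ~2 x 10^8 cells/ml) washed into MOPS-buffered RPMI 1640 with L-glutamine and set to the stated density. Exposed to twofold serial drug dilutions (1,024 to 0.0313 µg/ml) at 37°C, 48 h (caspofungin 24 h), with drug-free controls. Read-out: XTT (0.5 g/liter) plus 1 µM menadione, formazan at 490 nm.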

Candida albicans [12] = test: Antimicrobial activity against Candida albicans FH1 at planktonic cell density of 10^8 cells/ml after 24 hrs by XTT assay; conditions: FH1, 24 h; how it was run: as §1
Candida albicans [13] = test: Antimicrobial activity against Candida albicans FH1 dissociated biofilms at cell density of 10^3 cells/ml after 24 hrs by XTT assay; conditions: FH1, 24 h; how it was run: as §2
Candida albicans [14] = test: Antimicrobial activity against Candida albicans FH1 dissociated biofilms at cell density of 10^8 cells/ml after 24 hrs by XTT assay; conditions: FH1, 24 h; how it was run: as §3
Candida albicans [15] = test: Antimicrobial activity against Candida albicans FH1 intact biofilms after 24 hrs by XTT assay; conditions: FH1, 24 h; how it was run: as §4
Candida albicans [16] = test: Antimicrobial activity against fluconazole-resistant Candida albicans FH5 at planktonic cell density of 10^3 cells/ml after 24 hrs by XTT assay; conditions: FH5, 24 h; how it was run: as §5
Candida albicans [17] = test: Antimicrobial activity against fluconazole-resistant Candida albicans FH5 at planktonic cell density of 10^8 cells/ml after 24 hrs by XTT assay; conditions: FH5, 24 h; how it was run: as §5
Candida albicans [18] = test: Antimicrobial activity against fluconazole-resistant Candida albicans FH5 dissociated biofilms at cell density of 10^3 cells/ml after 24 hrs by XTT assay; conditions: FH5, 24 h; how it was run: as §2
Candida albicans [19] = test: Antimicrobial activity against fluconazole-resistant Candida albicans FH5 dissociated biofilms at cell density of 10^8 cells/ml after 24 hrs by XTT assay; conditions: FH5, 24 h; how it was run: as §2
Candida albicans [20] = test: Antimicrobial activity against fluconazole-resistant Candida albicans FH5 intact biofilms after 24 hrs by XTT assay; conditions: FH5, 24 h
How it was run: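 Biofilm seeded at 1 x 10^6 cells/ml in RPMI in polystyrene microtiter wells and grown 48 h at 37°C in a moist chamber. Washed once and drug added to the same well (twofold dilutions, 1,024 to 0.0313 µg/ml) for 48 h at 37°C (caspofungin 24 h). Read-out: XTT/menadione reduction at 490 nm.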

Candida albicans [21] = test: Antimicrobial activity against Cdr1, Cdr2 and Mdr1 deficient Candida albicans DSY1050 at planktonic cell density of 10^3 cells/ml after 24 hrs by XTT assay; conditions: DSY1050, 24 h; how it was run: as §1
Candida albicans [22] = test: Antimicrobial activity against Cdr1, Cdr2 and Mdr1 deficient Candida albicans DSY1050 at planktonic cell density of 10^8 cells/ml after 24 hrs by XTT assay; conditions: DSY1050, 24 h; how it was run: as §1
Candida albicans [23] = test: Antimicrobial activity against Cdr1, Cdr2 and Mdr1 deficient Candida albicans DSY1050 dissociated biofilms at cell density of 10^3 cells/ml after 24 hrs by XTT assay; conditions: DSY1050, 24 h; how it was run: as §3
Candida albicans [24] = test: Antimicrobial activity against Cdr1, Cdr2 and Mdr1 deficient Candida albicans DSY1050 dissociated biofilms at cell density of 10^8 cells/ml after 24 hrs by XTT assay; conditions: DSY1050, 24 h; how it was run: as §3
Candida albicans [25] = test: Antimicrobial activity against Cdr1, Cdr2 and Mdr1 deficient Candida albicans DSY1050 intact biofilms after 24 hrs by XTT assay; conditions: DSY1050, 24 h; how it was run: as §4
Candida albicans [26] = test: Antimicrobial activity against Chk1 deficient Candida albicans CHK21 at planktonic cell density of 10^3 cells/ml after 24 hrs by XTT assay; conditions: CHK21, 24 h; how it was run: as §5
Candida albicans [27] = test: Antimicrobial activity against Chk1 deficient Candida albicans CHK21 at planktonic cell density of 10^8 cells/ml after 24 hrs by XTT assay; conditions: CHK21, 24 h; how it was run: as §1
Candida albicans [28] = test: Antimicrobial activity against Chk1 deficient Candida albicans CHK21 dissociated biofilms at cell density of 10^3 cells/ml after 24 hrs by XTT assay; conditions: CHK21, 24 h; how it was run: as §2
Candida albicans [29] = test: Antimicrobial activity against Chk1 deficient Candida albicans CHK21 dissociated biofilms at cell density of 10^8 cells/ml after 24 hrs by XTT assay; conditions: CHK21, 24 h; how it was run: as §3
Candida albicans [30] = test: Antimicrobial activity against Chk1 deficient Candida albicans CHK21 intact biofilms after 24 hrs by XTT assay; conditions: CHK21, 24 h; how it was run: as §4

Measured: MIC80

CC[C@H](C)C[C@H](C)CCCCCCCCC(=O)N[C@H]1C[C@@H](O)[C@@H](NCCN)NC(=O)[C@@H]2[C@@H](O)CCN2C(=O)[C@H]([C@H](O)CCN)NC(=O)[C@H]([C@H](O)[C@@H](O)c2ccc(O)cc2)NC(=O)[C@@H]2C[C@@H](O)CN2C(=O)[C@H]([C@@H](C)O)NC1=O [CASPOFUNGIN]
0.125 µg/mL: Candida albicans [6]
0.25 µg/mL: Candida albicans [1] | Candida albicans [8] | Candida albicans [21] | Candida albicans [23]
> 32 µg/mL: Candida albicans [2] | Candida albicans [4] | Candida albicans [5] | Candida albicans [7] | Candida albicans [9] | Candida albicans [10] | Candida albicans [12] | Candida albicans [14] | Candida albicans [15] | Candida albicans [17] | Candida albicans [19] | Candida albicans [20] | Candida albicans [22] | Candida albicans [24] | Candida albicans [25] | Candida albicans [27] | Candida albicans [29] | Candida albicans [30]
0.5 µg/mL: Candida albicans [3] | Candida albicans [11] | Candida albicans [13] | Candida albicans [16] | Candida albicans [18] | Candida albicans [26] | Candida albicans [28]
